Tests used:
[1] = Selectivity index, ratio of CC50 for primary human hepatocytes to EC50 for liver stage Plasmodium vivax hypnozoite infected in human hepatocytes; format: toxicity, cell-based; conditions: read-out: Ratio CC50/EC50
[2] = Selectivity index, ratio of CC50 for primary human hepatocytes to EC50 for liver stage Plasmodium vivax schizont infected in human hepatocytes; format: toxicity, cell-based; conditions: read-out: Ratio CC50/EC50
[3] = Cytotoxicity against human primary hepatocytes; format: toxicity, cell-based, Hepatocyte
Method in brief: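 Host primary human hepatocytes (18 000 per collagen-coated well) in the P. vivax liver-stage radical-cure cultures. Compound given days 5–7 post-infection from a 12-point 1:3 dilution series; fixed at day 12 and imaged by high-content imaging. 0.1% DMSO negative control. CC50 fitted per run from duplicate wells; two independent experiments.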

[4] = Cytotoxicity against human HepG2 cells incubated for 72 hrs by Hoechst 33342 staining based assay; format: toxicity, cell-based
Method in brief: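 HepG2 cells, 2000 per collagen-coated well, treated the following day by pin transfer from a 12-point 1:3 dilution series (1000× DMSO stocks). Puromycin positive control; 0.1% v/v DMSO negative. After 72 h: fixed, Hoechst 33342 nuclear stain, high-content imaging. CC50 fitted per run from duplicate wells; three independent experiments.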

Plasmodium vivax [5] = experiment: Antimalarial activity against liver stage Plasmodium vivax schizont infected in human hepatocytes preincubated for 5 to 10 days followed by compound addition and measured after 12 days post infection by immunofluorescence staining based assay; format: functional, organism-based; conditions: hepatocyte
Method in brief: (§1)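 Primary human hepatocytes seeded at 18 000 per collagen-coated well. Two days later, infected with sporozoites from mosquitoes fed P. vivax patient blood (Cambodia) 18 days earlier; a different isolate was used per experiment. Radical-cure mode: treated days 5–7 post-infection. Day 12: fixed, anti-PvUIS4 immunofluorescence, high-content imaging. Nigericin and 0.1% DMSO controls. Duplicate wells; two independent experiments.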

Plasmodium vivax [6] = experiment: Antimalarial activity against liver stage Plasmodium vivax hypnozoite infected in human hepatocytes preincubated for 5 to 10 days followed by compound addition and measured after 12 days post infection by immunofluorescence staining based assay; format: functional, organism-based; conditions: hepatocyte; method in brief: as §1
[7] = Selectivity index, ratio of CC50 for human HepG2 cells to EC50 for asexual blood stage Plasmodium falciparum W2; format: toxicity; conditions: read-out: Ratio CC50/EC50
Plasmodium falciparum = experiment: Antimalarial activity against asexual blood stage Plasmodium falciparum W2 incubated for 72 hrs by Hoechst 33342 staining based assay; format: functional, organism-based
Method in brief: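 P. falciparum W2 ring stages plated at 2% parasitemia and 0.75% hematocrit. Cells allowed to settle, then dosed by pin transfer from a 12-point 1:3 dilution series made from 1000× DMSO stocks. Artemisinin was the positive control and 0.1% v/v DMSO the negative. After 72 h: fixed, Hoechst 33342 DNA stain, high-content imaging. EC50 fitted per run from duplicate wells; three independent experiments.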

Row | Compound | selectivity ratio [1] | selectivity ratio [2] | CC50 ([3]; read-out: pCC50 (converted)) [µM] | CC50 at 72 h ([4]; read-out: CC50) [µM] | CC50 at 72 h ([4]; read-out: pCC50 (converted)) [µM] | EC50 (Plasmodium vivax [5]) [µM] | pEC50 (Plasmodium vivax [5]) | EC50 (Plasmodium vivax [6]) [µM] | pEC50 (Plasmodium vivax [6]) | selectivity ratio [7] | EC50 (Plasmodium falciparum) [µM] | pEC50 (Plasmodium falciparum) | CC50 ([3]; read-out: CC50) [µM]
1 | CO[C@@H]1C[C@@H](C[C@H]2CC[C@H](C)[C@H]([C@@H](C)C(=O)O)O2)O[C@]2(O[C@](C)([C@H]3CC[C@@](C)([C@@H]4O[C@@H]([C@H]5O[C@@](O)(CO)[C@H](C)C[C@@H]5C)C[C@@H]4C)O3)C[C@H]2C)[C@@H]1C [NIGERICIN] | > 16.3 | > 38.9 | 0.2 |  |  |  |  |  |  |  |  |  | 
2 | CC1=CC[C@@]23COC(=O)[C@@H](O)[C@H](C)CCOC(=O)/C=C/C=C\C(=O)O[C@@H]4C[C@@H](O[C@@H]2C1)[C@@]1(CO1)[C@]43C | 10.1 | 77.7 | 0.316 | 0.00355 | 0.00355 | 0.00407 | 8.39 | 0.0309 | 7.51 | 7.95 | 0.00045 | 9.35 | 0.316
3 | COc1ccc(C[C@H](N)C(=O)N[C@H]2[C@@H](O)[C@H](n3cnc4c(N(C)C)ncnc43)O[C@@H]2CO)cc1 [PUROMYCIN] | 2.25 | < 1 |  |  |  |  |  |  |  |  |  |  | 
4 | CC(=O)OC[C@]12CCC(C)=C[C@H]1O[C@@H]1[C@H](O)[C@@H](OC(C)=O)[C@@]2(C)[C@]12CO2 (single isomer, unassigned) | 10.7 | 28.7 |  |  |  |  | 7.87 |  | 7.44 | 4.43 |  | 8.21 | 
5 | CC1=C[C@H]2O[C@@H]3C[C@@H](O)[C@](C)([C@@]2(CO)CC1)[C@@]31CO1 |  |  |  |  |  | > 10 | < 5 | > 3.31 | < 5.48 |  | > 4.37 | < 5.36 | 

From ChEMBL document CHEMBL5357032, “In Vitro Antimalarial Activity of Trichothecenes against Liver and Blood Stages of Plasmodium Species” (J Nat Prod, 2024)
